Activity calls are given as the source filed them. The rule behind the calls is not given here.
How the values were obtained:
CCRF-CEM [1] = assay: Cytotoxicity against human CCRF-CEM cells assessed as reduction in cell viability incubated for 72 hrs by MTS assay; format: functional, cell-based
[2] = Cytotoxicity against human K562-Tax cells assessed as reduction in cell viability incubated for 72 hrs by MTS assay; format: functional, cell-based
HCT 116 TP53(-/-) = assay: Cytotoxicity against human HCT116-p53-null cells assessed as reduction in cell viability incubated for 72 hrs by MTS assay; format: functional, cell-based
A549 = assay: Cytotoxicity against human A549 cells assessed as reduction in cell viability incubated for 72 hrs by MTS assay; format: functional, cell-based; conditions: A549, 72 h
K562 = assay: Cytotoxicity against human K562 cells assessed as reduction in cell viability incubated for 72 hrs by MTS assay; format: functional, cell-based; conditions: K562, 72 h
U2OS = assay: Cytotoxicity against human U2OS cells assessed as reduction in cell viability incubated for 72 hrs by MTS assay; format: functional, cell-based
HCT-116 = assay: Cytotoxicity against human HCT-116 cells assessed as reduction in cell viability incubated for 72 hrs by MTS assay; format: functional, cell-based; conditions: HCT-116, 72 h
CEM-DNR = assay: Cytotoxicity against human CEM-DNR cells assessed as reduction in cell viability incubated for 72 hrs by MTS assay; format: functional, cell-based
[3] = Cytotoxicity against human MRC5 cells assessed as reduction in cell viability incubated for 72 hrs by MTS assay; format: toxicity, cell-based
[4] = Cytotoxicity against human BJ cells assessed as reduction in cell viability incubated for 72 hrs by MTS assay; format: toxicity, cell-based
CCRF-CEM [5] = assay: Induction of apoptosis in human CCRF-CEM cells assessed as early apoptotic cells at 1 time IC50 incubated for 24 hrs by Annexin V and propidium iodide staining based flow cytometry analysis (reference value: 1.4%); format: functional
CCRF-CEM [6] = assay: Induction of mitochondrial membrane potential loss in human CCRF-CEM cells assessed as cells with depolarized mitochondria (P2 gate) by measuring green fluorescence intensity at 5 time IC50 incubated for 24 hrs by JC-1 staining based flow cytometry (reference value: 2.1%)
[7] = Apparent permeability of the compound across apical to basolateral side in human Caco-2 cells assessed as compound recovery; format: ADME, cell-based; conditions: read-out: Activity
How it was run: (§1)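 Caco-2 and MDCK-MDR1 monolayers; transport measured in both directions, apical→basolateral and basolateral→apical. Efflux ratio taken from the two directions; ER > 2 counted as active efflux. Compound recovery reported. Cell-based permeability runs done in duplicate.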

CCRF-CEM [8] = assay: Induction of apoptosis in human CCRF-CEM cells assessed as viable cells at 1 time IC50 incubated for 24 hrs by Annexin V and propidium iodide staining based flow cytometry analysis (reference value: 98%); format: functional
[9] = Stability in human plasma assessed as compound remaining measured 60 mins by RF-MS analysis; format: ADME, cell-free; conditions: read-out: Stability
How it was run: (§2)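 Compounds incubated in human plasma in vitro for up to 2 h. Percent remaining sampled at 15, 30, 60 and 120 min. Run in triplicate.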

[10] = Stability in human plasma assessed as compound remaining measured 120 mins by RF-MS analysis; format: ADME, cell-free; conditions: read-out: Stability; how it was run: as §2
[11] = Stability in human plasma assessed as compound remaining measured 15 mins by RF-MS analysis; format: ADME, cell-free; conditions: read-out: Stability; how it was run: as §2
CCRF-CEM [12] = assay: Induction of apoptosis in human CCRF-CEM cells assessed as reduction in Bcl-XL expression at 5 time of IC50 incubated for 24 hrs by Western blot analysis; format: functional, cell-based
How it was run: (§3)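 Lysate 20 µg protein per lane on SDS-PAGE, transferred to nitrocellulose, blocked in 5% BSA/TBS-Tween. Probed overnight at 4 °C with anti-caspase-3, Bcl-2, Bcl-XL, β-actin, then HRP secondary 1 h. ECL chemiluminescence detection.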

CCRF-CEM [13] = assay: Induction of apoptosis in human CCRF-CEM cells assessed as necrotic cells at 1 time IC50 incubated for 24 hrs by Annexin V and propidium iodide staining based flow cytometry analysis (reference value: 0.1%); format: functional
CCRF-CEM [14] = assay: Induction of apoptosis in human CCRF-CEM cells assessed as reduction in Bcl-2 expression at 5 time of IC50 incubated for 24 hrs by Western blot analysis; format: functional, cell-based; how it was run: as §3
CCRF-CEM [15] = assay: Induction of apoptosis in human CCRF-CEM cells assessed as reduction in caspase-3 expression at 5 time of IC50 incubated for 24 hrs by Western blot analysis; format: functional, cell-based; how it was run: as §3
[16] = Metabolic stability in human liver microsomes assessed as compound remaining at measured at 60 mins in presence of NADPH by RF-MS analysis; format: ADME, Microsome; conditions: read-out: Stability
How it was run: (§4)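 Human liver microsomes with NADPH cofactor to assess phase I oxidation. Compound remaining sampled at 15, 30 and 60 min; intrinsic clearance derived and categorized. Run in triplicate.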

[17] = Apparent permeability of the compound across apical to basolateral side in MDCK-MDR1 cells assessed as compound recovery at 10 uM incubated for 1 hr by RF-MS analysis; format: ADME, cell-based, Canis lupus familiaris; conditions: dog, read-out: Activity; how it was run: as §1
CCRF-CEM [18] = assay: Induction of apoptosis in human CCRF-CEM cells assessed as early apoptotic cells at 5 time IC50 incubated for 24 hrs by Annexin V and propidium iodide staining based flow cytometry analysis (reference value: 1.4%); format: functional
[19] = Apparent permeability of the compound in MDCK-MDR1 cells at 10 uM incubated for 1 hr by RF-MS analysis; format: ADME, cell-based, Canis lupus familiaris; conditions: dog; how it was run: as §1
[20] = Stability in human plasma assessed as compound remaining measured 30 mins by RF-MS analysis; format: ADME, cell-free; conditions: read-out: Stability; how it was run: as §2
CCRF-CEM [21] = assay: Induction of apoptosis in human CCRF-CEM cells assessed as late apoptotic cells at 1 time IC50 incubated for 24 hrs by Annexin V and propidium iodide staining based flow cytometry analysis (reference value: 0.5%); format: functional
[22] = Metabolic stability in human liver microsomes assessed as compound remaining at measured at 15 mins in presence of NADPH by RF-MS analysis; format: ADME, Microsome; conditions: read-out: Stability; how it was run: as §4
CCRF-CEM [23] = assay: Induction of apoptosis in human CCRF-CEM cells assessed as necrotic cells at 5 time IC50 incubated for 24 hrs by Annexin V and propidium iodide staining based flow cytometry analysis (reference value: 0.; format: functional
[24] = Apparent permeability of the compound in human Caco-2 cells; format: ADME, cell-based; how it was run: as §1
CCRF-CEM [25] = assay: Induction of apoptosis in human CCRF-CEM cells assessed as viable cells at 5 time IC50 incubated for 24 hrs by Annexin V and propidium iodide staining based flow cytometry analysis (reference value: 98%); format: functional
[26] = Plasma protein binding in human assessed as fraction bound at 10 uM by rapid equilibrium dialysis based RF-MS analysis; format: ADME, cell-free; conditions: read-out: PPB (converted)
How it was run: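 Human plasma protein binding measured by equilibrium dialysis and reported as percent fraction bound. Run in triplicate.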

CCRF-CEM [27] = assay: Induction of mitochondrial membrane potential loss in human CCRF-CEM cells assessed as cells with depolarized mitochondria (P2 gate) by measuring green fluorescence intensity at 1 time IC50 incubated for 24 hrs by JC-1 staining based flow cytometry (reference value: 2.1%)
CCRF-CEM [28] = assay: Induction of apoptosis in human CCRF-CEM cells assessed as late apoptotic cells at 5 time IC50 incubated for 24 hrs by Annexin V and propidium iodide staining based flow cytometry analysis (reference value: 0.5%); format: functional

CC(C)[C@@H]1CC[C@]2(C(=O)O)CC[C@]3(C)[C@H](CC[C@@H]4[C@@]5(C)Cc6c(C(F)(F)F)cc7c(c6C(C)(C)[C@@H]5CC[C@]43C)C(=O)N(c3ccccc3)C7=O)[C@@H]12 showed an IC50 (CCRF-CEM [1]) of over 50 µM, an IC50 [2] of over 50 µM and an IC50 (HCT 116 TP53(-/-)) of over 50 µM. It also gave an IC50 (A549) of over 50 µM, an IC50 (K562) of over 50 µM and an IC50 (U2OS) of over 50 µM. It also gave an IC50 (HCT-116) of over 50 µM, an IC50 (CEM-DNR) of over 50 µM and an IC50 at 72 h [3] of over 50 µM. For the same compound, the IC50 at 72 h [4] was over 50 µM.

For C=C(C)[C@@H]1CC[C@]2(C(=O)O)CC[C@]3(C)[C@H](CC[C@@H]4[C@@]5(C)Cc6c(C(F)(F)F)cc7c(c6C(C)(C)[C@@H]5CC[C@]43C)C(=O)N(c3ccccc3)C7=O)[C@@H]12, the IC50 (CCRF-CEM [1]) was over 50 µM, the IC50 [2] was over 50 µM and the IC50 (HCT 116 TP53(-/-)) was over 50 µM. The IC50 (A549) was over 50 µM, the IC50 (K562) was over 50 µM and the IC50 (U2OS) was over 50 µM. The IC50 (HCT-116) was over 50 µM, the IC50 (CEM-DNR) was over 50 µM and the IC50 at 72 h [3] was over 50 µM. The IC50 at 72 h [4] was over 50 µM.

With C=C(C)[C@@H]1CC[C@]2(C(=O)O)CC[C@]3(C)[C@H](CC[C@@H]4[C@@]5(C)CC6=C(C7C(=O)N(c8ccccc8)C(=O)C7C=C6C(F)(F)F)C(C)(C)[C@@H]5CC[C@]43C)[C@@H]12 (some centres not stated) the Activity (CCRF-CEM [5]) was 4.3%, the Activity (CCRF-CEM [6]) was 2.6% and the IC50 (CCRF-CEM [1]) was 4.2 µM. The IC50 [2] was 9.7 µM, the recovery [7] was 86% and the IC50 (HCT 116 TP53(-/-)) was 12 µM. For the same compound, the IC50 (A549) was 9.7 µM, the Activity (CCRF-CEM [8]) was 92.5% and the IC50 (K562) was 25 µM. It also gave a remaining at 1 h [9] of 95.8%, a remaining at 2 h [10] of 101% and an IC50 (U2OS) of 7.6 µM. The remaining at 0.25 h [11] was 100%, the Activity (CCRF-CEM [12]) was “Active” and the Activity (CCRF-CEM [13]) was 0%. For the same compound, the Activity (CCRF-CEM [14]) was “Active”, the IC50 (HCT-116) was 7.8 µM and the IC50 (CEM-DNR) was 20 µM. The Activity (CCRF-CEM [15]) was “Active”, the remaining at 1 h [16] was 79% and the recovery at 1 h, 10 µM [17] was 94.1%. The Activity (CCRF-CEM [18]) was 5.2%, the Papp at 1 h, 10 µM [19] was 0.1 ×10⁻⁶ cm/s and the remaining at 0.5 h [20] was 92.7%. The Activity (CCRF-CEM [21]) was 3.2%, the remaining at 0.25 h [22] was 99% and the Activity (CCRF-CEM [23]) was 0.1%. For the same compound, the Papp [24] was 0.04 ×10⁻⁶ cm/s, the Activity (CCRF-CEM [25]) was 91.8% and the fraction unbound at 10 µM [26] was 0.273. It also gave an IC50 at 72 h [3] of 28 µM, an Activity (CCRF-CEM [27]) of 2% and an Activity (CCRF-CEM [28]) of 2.9%. For the same compound, the IC50 at 72 h [4] was over 50 µM.

For CC(C)[C@@H]1CC[C@]2(C(=O)O)CC[C@]3(C)[C@H](CC[C@@H]4[C@@]5(C)CC(C(=O)C(F)(F)F)C(=O)C(C)(C)[C@@H]5CC[C@]43C)[C@@H]12 (some centres not stated), the IC50 (CCRF-CEM [1]) was 8.6 µM, the IC50 (HCT 116 TP53(-/-)) was 26 µM and the IC50 (A549) was 11 µM. For the same compound, the IC50 (K562) was 29 µM, the IC50 (U2OS) was 25 µM and the IC50 (HCT-116) was 23 µM. It also gave an IC50 at 72 h [3] of 46 µM and an IC50 at 72 h [4] of 43 µM.

C[C@H]1[C@H](C)CC[C@]2(C(=O)O)CC[C@]3(C)C(=CC[C@@H]4[C@@]5(C)Cc6c(C(F)(F)F)cc(=O)oc6C(C)(C)[C@@H]5CC[C@]43C)[C@H]12 showed an IC50 (CCRF-CEM [1]) of 6.3 µM, an IC50 [2] of 21 µM and an IC50 (HCT 116 TP53(-/-)) of 27 µM. The IC50 (A549) was 17 µM, the IC50 (K562) was 23 µM and the IC50 (U2OS) was 23 µM. For the same compound, the IC50 (HCT-116) was 25 µM, the IC50 (CEM-DNR) was 19.5 µM and the IC50 at 72 h [3] was over 50 µM. It also gave an IC50 at 72 h [4] of over 50 µM.

— ChEMBL document CHEMBL5512642, “Novel triterpenoid pyrones, phthalimides and phthalates are selectively cytotoxic in CCRF-CEM cancer cells - Synthesis, potency, and mitochondrial mechanism of action” (Eur J Med Chem, 2024)
